Test results from ChEMBL document CHEMBL4028836, “Optimization of M4 positive allosteric modulators (PAMs): The discovery of VU0476406, a non-human primate in vivo tool compound for translational pharmacology” (Bioorg Med Chem Lett, 2017).

Legend:
[1] = Drug metabolism in rat cryopreserved hepatocytes assessed as metabolite M3 formation; assay type: ADME, cell-based, Hepatocyte
[2] = molecular target: Voltage-gated inwardly rectifying potassium channel KCNH2 (Homo sapiens, UniProt Q12809); assay: Inhibition of human ERG
[3] = Drug metabolism in rat cryopreserved hepatocytes assessed as metabolite M5 formation; assay type: ADME, cell-based, Hepatocyte
Salmonella typhimurium = assay: Mutagenicity in Salmonella typhimurium TA100 in presence of S9 fraction by mini-Ames test; assay type: toxicity; settings: salmonella enterica subsp. enterica serovar typhimurium
How it was run: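 Mini-Ames mutagenicity assay in Salmonella typhimurium strains TA98 and TA100, run with and without S9 metabolic activation.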

[4] = Drug metabolism in cynomolgus monkey cryopreserved hepatocytes assessed as metabolite M6 formation; assay type: ADME, cell-based, Macaca fascicularis, Hepatocyte
[5] = Drug metabolism in dog cryopreserved hepatocytes assessed as metabolite M5 formation; assay type: ADME, cell-based, Canis lupus familiaris, Hepatocyte
[6] = Positive allosteric modulation of cynomolgus monkey M4 receptor assessed as increase in acetylcholine-induced calcium mobilization; set-up: species or system Macaca fascicularis
How it was run: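 M4 PAM concentration-response curves measured by calcium mobilization at the stated species' receptor. Potency reported as EC50/pEC50 and efficacy as % of acetylcholine maximum.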

[7] = Drug metabolism in human cryopreserved hepatocytes assessed as metabolite M5 formation; assay type: ADME, cell-based, Hepatocyte
[8] = Unbound brain concentration in rat; assay type: ADME, tissue-based
[9] = Brain to plasma permeability coefficient, Kp of the compound in Sprague-Dawley rat at 0.1 to 0.2 mg/kg, iv measured at 0.25 hrs post dose; assay type: ADME, organism-based
How it was run: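 Sprague-Dawley rats were dosed IV at 0.1–0.2 mg/kg, with brain and plasma sampled at 0.25 hr. Brain:plasma Kp was calculated, with Kp,uu where unbound fractions were available.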

[10] = Drug metabolism in cynomolgus monkey cryopreserved hepatocytes assessed as metabolite M4 formation; assay type: ADME, cell-based, Macaca fascicularis, Hepatocyte
[11] = molecular target: Muscarinic acetylcholine receptor M5 (Homo sapiens, UniProt P08912); assay: Activity at human M5 receptor
[12] = Drug metabolism in rat cryopreserved hepatocytes assessed as metabolite M4 formation; assay type: ADME, cell-based, Hepatocyte
[13] = Aqueous solubility of the compound at pH 7.4; assay type: physicochemical; settings: buffer
[14] = Drug metabolism in cynomolgus monkey cryopreserved hepatocytes assessed as metabolite M1 formation; assay type: ADME, cell-based, Macaca fascicularis, Hepatocyte
[15] = molecular target: Muscarinic acetylcholine receptor M1 (Homo sapiens, UniProt P11229); assay: Activity at human M1 receptor
[16] = Drug metabolism in cynomolgus monkey cryopreserved hepatocytes assessed as metabolite M2 formation; assay type: ADME, cell-based, Macaca fascicularis, Hepatocyte
[17] = Drug metabolism in cynomolgus monkey cryopreserved hepatocytes assessed as metabolite M7 formation; assay type: ADME, cell-based, Macaca fascicularis, Hepatocyte
[18] = molecular target: Muscarinic acetylcholine receptor M2 (Homo sapiens, UniProt P08172); assay: Activity at human M2 receptor
[19] = Glutathione reactivity in human hepatic microsomes assessed as GSH-adduct formation; assay type: ADME, Liver, Microsome
[20] = molecular target: Muscarinic acetylcholine receptor M3 (Rattus norvegicus, UniProt P08483); assay: Activity at rat M3 receptor
[21] = molecular target: Muscarinic acetylcholine receptor M2 (Rattus norvegicus, UniProt P10980); assay: Activity at rat M2 receptor
[22] = Drug metabolism in rat cryopreserved hepatocytes assessed as metabolite M1 formation; assay type: ADME, cell-based, Hepatocyte
[23] = Oral bioavailability in rat at 10 mg/kg; assay type: ADME, organism-based; settings: in vivo
How it was run: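 Rat oral bioavailability from a 10 mg/kg solution dose. Separately, the HCl salt was dosed as a suspension.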

[24] = molecular target: Muscarinic acetylcholine receptor M5 (Rattus norvegicus, UniProt P08911); assay: Activity at rat M5 receptor
Chain of Muscarinic acetylcholine receptor M5 (Rattus norvegicus, UniProt P08911) (P08911 whole entry): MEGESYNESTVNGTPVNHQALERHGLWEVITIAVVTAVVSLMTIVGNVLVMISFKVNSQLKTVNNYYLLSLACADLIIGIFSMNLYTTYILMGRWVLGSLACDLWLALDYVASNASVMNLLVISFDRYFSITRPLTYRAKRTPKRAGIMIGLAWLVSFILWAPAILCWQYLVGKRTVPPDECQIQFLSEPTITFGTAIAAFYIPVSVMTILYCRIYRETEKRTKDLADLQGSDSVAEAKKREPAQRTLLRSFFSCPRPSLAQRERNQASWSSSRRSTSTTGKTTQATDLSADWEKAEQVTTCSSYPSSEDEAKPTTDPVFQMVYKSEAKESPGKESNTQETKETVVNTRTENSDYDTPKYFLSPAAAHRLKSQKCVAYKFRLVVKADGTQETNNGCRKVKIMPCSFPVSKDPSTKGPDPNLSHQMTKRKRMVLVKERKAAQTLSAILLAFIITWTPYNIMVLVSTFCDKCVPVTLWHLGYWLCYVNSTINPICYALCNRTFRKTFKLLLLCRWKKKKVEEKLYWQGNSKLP

Chain of Voltage-gated inwardly rectifying potassium channel KCNH2 (Q12809 whole entry): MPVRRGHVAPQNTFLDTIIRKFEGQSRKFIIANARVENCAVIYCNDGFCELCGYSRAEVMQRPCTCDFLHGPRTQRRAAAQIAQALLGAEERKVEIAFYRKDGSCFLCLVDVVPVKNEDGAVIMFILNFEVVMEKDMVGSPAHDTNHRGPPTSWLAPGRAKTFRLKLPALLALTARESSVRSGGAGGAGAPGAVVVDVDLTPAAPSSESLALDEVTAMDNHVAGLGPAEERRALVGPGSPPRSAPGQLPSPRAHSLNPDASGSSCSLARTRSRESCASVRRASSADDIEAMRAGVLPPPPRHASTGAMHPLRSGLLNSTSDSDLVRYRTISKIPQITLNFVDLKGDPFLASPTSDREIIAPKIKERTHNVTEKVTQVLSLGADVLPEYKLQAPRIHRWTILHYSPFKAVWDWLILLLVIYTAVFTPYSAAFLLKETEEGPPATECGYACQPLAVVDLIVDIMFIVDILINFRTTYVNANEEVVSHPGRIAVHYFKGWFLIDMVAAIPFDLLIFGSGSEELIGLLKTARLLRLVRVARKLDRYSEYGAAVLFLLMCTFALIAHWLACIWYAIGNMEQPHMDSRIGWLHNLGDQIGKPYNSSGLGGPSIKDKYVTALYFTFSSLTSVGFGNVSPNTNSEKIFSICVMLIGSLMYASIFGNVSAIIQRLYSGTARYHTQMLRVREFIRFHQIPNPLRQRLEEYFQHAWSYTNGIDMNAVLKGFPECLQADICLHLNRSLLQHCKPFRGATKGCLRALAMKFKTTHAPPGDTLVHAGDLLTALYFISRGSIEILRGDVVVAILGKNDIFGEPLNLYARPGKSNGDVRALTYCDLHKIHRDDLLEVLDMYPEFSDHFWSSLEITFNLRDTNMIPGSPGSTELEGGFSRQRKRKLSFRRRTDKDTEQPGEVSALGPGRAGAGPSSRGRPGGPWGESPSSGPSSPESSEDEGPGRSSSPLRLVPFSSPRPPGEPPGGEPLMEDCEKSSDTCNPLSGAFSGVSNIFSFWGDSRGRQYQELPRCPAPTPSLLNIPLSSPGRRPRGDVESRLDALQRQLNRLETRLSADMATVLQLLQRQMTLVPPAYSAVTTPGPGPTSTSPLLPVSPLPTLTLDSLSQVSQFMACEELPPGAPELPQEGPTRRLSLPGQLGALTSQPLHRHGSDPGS
Chain of Muscarinic acetylcholine receptor M1 (P11229 whole entry): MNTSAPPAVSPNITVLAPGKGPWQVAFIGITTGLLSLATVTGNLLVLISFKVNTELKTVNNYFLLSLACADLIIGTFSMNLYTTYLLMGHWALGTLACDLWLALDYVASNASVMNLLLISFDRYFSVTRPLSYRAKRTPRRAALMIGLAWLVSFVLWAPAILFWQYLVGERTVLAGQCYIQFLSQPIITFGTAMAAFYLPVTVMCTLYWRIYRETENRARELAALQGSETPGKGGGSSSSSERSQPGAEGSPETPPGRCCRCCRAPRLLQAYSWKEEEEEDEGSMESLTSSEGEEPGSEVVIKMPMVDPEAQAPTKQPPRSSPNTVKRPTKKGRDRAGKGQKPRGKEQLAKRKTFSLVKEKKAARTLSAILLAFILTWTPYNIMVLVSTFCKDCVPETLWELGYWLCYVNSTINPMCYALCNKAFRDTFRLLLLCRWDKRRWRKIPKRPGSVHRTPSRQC
Chain of Muscarinic acetylcholine receptor M5 (Homo sapiens, UniProt P08912) (P08912 whole entry): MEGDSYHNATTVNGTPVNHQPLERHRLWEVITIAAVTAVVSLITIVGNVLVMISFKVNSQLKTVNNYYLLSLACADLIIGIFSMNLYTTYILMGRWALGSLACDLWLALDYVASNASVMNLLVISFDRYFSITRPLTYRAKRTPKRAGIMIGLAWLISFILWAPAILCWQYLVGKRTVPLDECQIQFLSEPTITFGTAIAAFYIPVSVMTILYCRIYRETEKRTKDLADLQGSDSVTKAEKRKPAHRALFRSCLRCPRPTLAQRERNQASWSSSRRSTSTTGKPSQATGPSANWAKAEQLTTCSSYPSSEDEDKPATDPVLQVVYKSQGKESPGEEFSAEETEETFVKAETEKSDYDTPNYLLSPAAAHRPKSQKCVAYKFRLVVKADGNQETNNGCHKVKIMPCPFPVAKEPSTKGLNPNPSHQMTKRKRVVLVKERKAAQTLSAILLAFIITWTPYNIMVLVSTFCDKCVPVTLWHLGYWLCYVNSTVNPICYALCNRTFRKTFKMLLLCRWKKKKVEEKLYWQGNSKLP
Chain of Muscarinic acetylcholine receptor M2 (Rattus norvegicus, UniProt P10980) (P10980 whole entry): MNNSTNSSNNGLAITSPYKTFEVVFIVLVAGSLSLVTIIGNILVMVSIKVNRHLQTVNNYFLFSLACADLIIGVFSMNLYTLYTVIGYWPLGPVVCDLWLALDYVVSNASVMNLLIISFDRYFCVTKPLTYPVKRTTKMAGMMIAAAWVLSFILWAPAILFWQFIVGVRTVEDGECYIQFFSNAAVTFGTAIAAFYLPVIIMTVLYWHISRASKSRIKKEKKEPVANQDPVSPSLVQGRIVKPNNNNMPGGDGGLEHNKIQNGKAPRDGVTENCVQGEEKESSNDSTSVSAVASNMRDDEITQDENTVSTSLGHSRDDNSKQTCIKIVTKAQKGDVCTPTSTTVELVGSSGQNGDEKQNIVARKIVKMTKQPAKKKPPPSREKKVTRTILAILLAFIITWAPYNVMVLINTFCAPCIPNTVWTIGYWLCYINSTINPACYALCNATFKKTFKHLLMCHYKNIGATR
Chain of Muscarinic acetylcholine receptor M2 (Homo sapiens, UniProt P08172) (P08172 whole entry): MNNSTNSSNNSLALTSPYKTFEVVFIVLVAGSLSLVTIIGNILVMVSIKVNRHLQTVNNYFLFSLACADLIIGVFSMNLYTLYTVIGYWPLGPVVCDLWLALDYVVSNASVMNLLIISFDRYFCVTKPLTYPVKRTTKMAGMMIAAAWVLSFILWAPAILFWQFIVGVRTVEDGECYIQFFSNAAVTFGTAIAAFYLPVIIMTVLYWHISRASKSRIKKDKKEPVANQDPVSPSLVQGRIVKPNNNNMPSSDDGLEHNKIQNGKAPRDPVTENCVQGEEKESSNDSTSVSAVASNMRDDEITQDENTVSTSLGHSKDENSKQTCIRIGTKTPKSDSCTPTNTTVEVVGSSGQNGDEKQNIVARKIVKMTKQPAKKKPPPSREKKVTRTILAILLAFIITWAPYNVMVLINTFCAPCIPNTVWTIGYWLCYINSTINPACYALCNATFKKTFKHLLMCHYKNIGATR
Chain of Muscarinic acetylcholine receptor M3 (P08483 whole entry): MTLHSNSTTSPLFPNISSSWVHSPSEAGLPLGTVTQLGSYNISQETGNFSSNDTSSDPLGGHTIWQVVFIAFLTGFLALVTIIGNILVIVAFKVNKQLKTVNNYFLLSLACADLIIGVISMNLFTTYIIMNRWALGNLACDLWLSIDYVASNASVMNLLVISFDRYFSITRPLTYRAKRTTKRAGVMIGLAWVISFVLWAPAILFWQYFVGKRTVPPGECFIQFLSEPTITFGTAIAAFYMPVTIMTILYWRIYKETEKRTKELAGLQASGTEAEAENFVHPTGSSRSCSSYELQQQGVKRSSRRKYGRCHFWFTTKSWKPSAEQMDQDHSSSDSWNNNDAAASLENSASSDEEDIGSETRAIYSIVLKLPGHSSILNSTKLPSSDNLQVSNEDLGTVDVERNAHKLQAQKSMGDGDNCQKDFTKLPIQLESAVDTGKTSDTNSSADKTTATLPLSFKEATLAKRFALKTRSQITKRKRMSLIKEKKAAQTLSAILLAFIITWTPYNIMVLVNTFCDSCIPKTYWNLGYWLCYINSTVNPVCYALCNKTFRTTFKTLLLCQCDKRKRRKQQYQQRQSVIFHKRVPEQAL

Drug metabolism [1]: Metabolite_Detected | Drug metabolism [3]: Metabolite_Detected | Drug metabolism [4]: Metabolite_Detected | Drug metabolism [5]: Metabolite_Detected | pEC50 [6]: 7.06 | Drug metabolism [7]: Metabolite_Detected | fraction unbound [8]: 0.02 | Kp [9]: 0.11 | Drug metabolism [10]: Metabolite_Detected | EC50 [11]: > 30 µM | Drug metabolism [12]: Metabolite_Detected | solubility [13]: < 0.5 µM | Drug metabolism [14]: Metabolite_Detected | EC50 [15]: > 30 µM | Drug metabolism [16]: Metabolite_Detected | Drug metabolism [17]: Metabolite_Detected | EC50 [18]: > 30 µM | Activity [19]: Not Active | EC50 [20]: > 30 µM | EC50 [21]: > 30 µM | Drug metabolism [22]: Metabolite_Detected | bioavailability [23]: 61% | EC50 [24]: > 30 µM
Compound: Cc1nnc2sc(C(=O)NCc3ccc(-c4cccnc4F)cc3)c(N)c2c1C
IC50 [2]: > 33 µM | Activity (Salmonella typhimurium): Non-Toxic
